Laboratory results taken from ChEMBL document CHEMBL4270630.

Legend:
[1] = system: Influenza B virus; test: Antiviral activity against Influenza B virus B/Ned/537/05 infected in MDCK cells assessed as reduction in virus-induced cytopathic effect after 3 days by microscopic method; format: functional, organism-based; conditions: B/Ned/537/05, MDCK, 72 h
In short: (§1)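 Semi-confluent MDCK cells were infected at an MOI of 0.0004 PFU/cell in Ultra-MDCK infection medium with 2 μg/mL TPCK-trypsin, together with compounds. After 3 days at 35 °C, CPE was scored by microscopy and confirmed by MTS formazan viability. Values are means of two to five independent tests.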

[2] = system: Human coronavirus 229E; test: Antiviral activity against Human coronavirus 229E infected in HEL299 cells assessed as reduction in virus induced cytopathic effect after 5 days by microscopic method; format: functional, organism-based; conditions: HEL 299, 120 h
In short: (§2)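 Confluent HEL 299 cells in medium with 2% FCS were exposed to HCoV-229E (100 CCID50/well) together with compounds and held for 5 days at 35 °C. EC50 (CPE reduction) and MCC (minimal morphology change) were determined by microscopy. SI is MCC/EC50.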

[3] = Cytotoxicity against HEL299 cells assessed as changes in cell morphology after 5 days by microscopic method; format: cell-based, HEL 299; conditions: human; in short: as §2
[4] = system: MDCK; test: (§3) Cytotoxicity against MDCK cells assessed as reduction in cell viability after 3 days by MTS assay; format: cell-based, Canis lupus familiaris; conditions: dog, mdck, 72 h
[5] = system: Influenza A virus; test: Antiviral activity against Influenza A virus A/PR/8/34(H1N1) infected in MDCK cells after 3 days by MTS assay; format: functional, organism-based, A/Puerto Rico/8/1934(H1N1); conditions: Influenza A virus, A/Puerto Rico/8/1934(H1N1), MDCK, 72 h
In short: as §1, with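 “viability. EC50 is the concentration giving 50% inhibition of virus-induced CPE.” for “viability.”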

[6] = system: H3N2 subtype; test: Antiviral activity against Influenza A virus A/HK/7/87(H3N2) infected in MDCK cells after 3 days by MTS assay; format: functional, organism-based; conditions: A/Hong Kong/7/1987(H3N2), 72 h
In short: as §1, with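 “viability. EC50 is the concentration giving 50% inhibition of virus-induced CPE.” for “viability.”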

[7] = system: H3N2 subtype; test: Antiviral activity against Influenza A virus A/HK/7/87(H3N2) infected in MDCK cells assessed as reduction in virus-induced cytopathic effect after 3 days by microscopic method; format: functional, organism-based; conditions: A/Hong Kong/7/1987(H3N2), 72 h
In short: as §1, with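 “viability. EC50 is the concentration giving 50% inhibition of virus-induced CPE.” for “viability.”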

[8] = system: Influenza A virus; test: Antiviral activity against Influenza A virus A/Virginia/ATCC3/2009(H1N1pdm) infected in MDCK cells after 3 days by MTS assay; format: functional, organism-based, Influenza A virus (A/Virginia/03/2009(H1N1)); conditions: 72 h
In short: as §1, with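 “viability. EC50 is the concentration giving 50% inhibition of virus-induced CPE.” for “viability.”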

[9] = system: Influenza B virus; test: Antiviral activity against Influenza B virus B/Ned/537/05 infected in MDCK cells after 3 days by MTS assay; format: functional, organism-based; conditions: B/Ned/537/05, MDCK, 72 h; in short: as §1
[10] = Cytotoxicity against MDCK cells assessed as alteration in cell morphology after 3 days by microscopic method; format: cell-based, Canis lupus familiaris; conditions: dog
In short: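 Mock-infected MDCK cells were treated with compounds in parallel with the antiviral assay, 3 days at 35 °C. MCC is the concentration causing minimal change in cell morphology by microscopy. CC50 is the 50% cytotoxic concentration by MTS formazan viability assay.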

[11] = system: Influenza A virus; test: Antiviral activity against Influenza A virus A/Virginia/ATCC3/2009(H1N1pdm) infected in MDCK cells assessed as reduction in virus-induced cytopathic effect after 3 days by microscopic method; format: functional, organism-based, Influenza A virus (A/Virginia/03/2009(H1N1)); conditions: 72 h
In short: as §1, with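 “viability. EC50 is the concentration giving 50% inhibition of virus-induced CPE.” for “viability.”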

[12] = system: Influenza A virus; test: Antiviral activity against Influenza A virus A/PR/8/34(H1N1) infected in MDCK cells assessed as reduction in virus-induced cytopathic effect after 3 days by microscopic method; format: functional, organism-based, A/Puerto Rico/8/1934(H1N1); conditions: Influenza A virus, A/Puerto Rico/8/1934(H1N1), MDCK, 72 h
In short: as §1, with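 “viability. EC50 is the concentration giving 50% inhibition of virus-induced CPE.” for “viability.”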

[13] = Selectivity index, ratio of MCC for HEL299 cells to EC50 for Human coronavirus 229E infected in HEL299 cells; format: toxicity, cell-based; conditions: read-out: Selectivity Index; in short: as §2
[14] = system: Influenza A virus; test: Antiviral activity against Influenza A virus A/PR/8/34(H1N1) GFP-fused pseudotyped lentiviral particle expressing H1-HA/N1-NA infected in MDCK cells assessed as inhibition of pseudoparticle entry after 3 days by flow cytometry; format: functional, organism-based; conditions: A/Puerto Rico/8/1934(H1N1)
In short: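 MDCK cells were seeded at 7500/well and one day later were exposed to compounds plus GFP lentiviral pseudoparticles bearing A/PR/8/34 H1-HA and N1-NA, with HA0 activated by trypsin. After 3 days the cells were trypsinized, fixed in paraformaldehyde and analysed for GFP by flow cytometry. Entry inhibition was taken as the reduction in GFP signal. Data are the mean ± SEM of four independent experiments.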

[15] = Selectivity index, ratio of MCC for MDCK cells to EC50 for Influenza A virus A/HK/7/87(H3N2) infected in MDCK cells assessed as reduction in virus-induced cytopathic effect by microscopic method; format: toxicity, cell-based; conditions: dog, read-out: Selectivity Index
In short: (§4)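 Selectivity index is MCC divided by EC50. MCC comes from microscopy of mock-infected MDCK cells. EC50 comes from microscopic scoring of virus-induced CPE in MDCK cells infected at an MOI of 0.0004 PFU/cell with TPCK-trypsin. Both readings were taken after 3 days at 35 °C.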

[16] = system: Human coronavirus 229E; test: Antiviral activity against Human coronavirus 229E infected in human A549 cells assessed as reduction in virus RNA level after 3 days by qRT-PCR method; format: functional; conditions: A549, 72 h
In short: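 Confluent A549 cells were infected with HCoV-229E in 2% FCS medium with compounds present. The inoculum was removed at 1 h and compounds were kept on at 35 °C. Supernatants were harvested at day 3, lysed at 75 °C for 10 min, and viral genome copies counted by one-step qRT-PCR.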

[17] = Selectivity index, ratio of MCC for MDCK cells to EC50 for Influenza A virus A/PR/8/34(H1N1) infected in MDCK cells assessed as reduction in virus-induced cytopathic effect by microscopic method; format: toxicity, cell-based; conditions: dog, read-out: Selectivity Index; in short: as §4
[18] = Cytotoxicity against human A549 cells assessed as changes in cell morphology after 3 days by microscopic method; format: cell-based
In short: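 Mock-infected A549 cells were incubated with compounds for 3 days. MCC is the concentration causing minimal change in cell morphology by microscopy.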

[19] = Selectivity index, ratio of MCC for MDCK cells to EC50 for Influenza B virus B/HK/05/72 infected in MDCK cells assessed as reduction in virus-induced cytopathic effect by microscopic method; format: toxicity, cell-based; conditions: dog, read-out: Selectivity Index; in short: as §4
[20] = Selectivity index, ratio of MCC for MDCK cells to EC50 for Influenza B virus B/Ned/537/05 infected in MDCK cells assessed as reduction in virus-induced cytopathic effect by microscopic method; format: toxicity, cell-based; conditions: dog, read-out: Selectivity Index; in short: as §4
[21] = Selectivity index, ratio of MCC for MDCK cells to EC50 for Influenza A virus A/Virginia/ATCC3/2009(H1N1pdm) infected in MDCK cells assessed as reduction in virus-induced cytopathic effect by microscopic method; format: toxicity, cell-based; conditions: dog, read-out: Selectivity Index; in short: as §4
[22] = as §3; format: cell-based, Canis lupus familiaris; conditions: dog, MDCK cells
[23] = system: Influenza B virus; test: Antiviral activity against Influenza B virus B/HK/05/72 infected in MDCK cells after 3 days by MTS assay; format: functional, organism-based; conditions: B/Hong Kong/05/1972, MDCK, 72 h
In short: as §1, with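 “viability. EC50 is the concentration giving 50% inhibition of virus-induced CPE.” for “viability.”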

[24] = system: Influenza B virus; test: Antiviral activity against Influenza B virus B/HK/05/72 infected in MDCK cells assessed as reduction in virus-induced cytopathic effect after 3 days by microscopic method; format: functional, organism-based; conditions: B/Hong Kong/05/1972, MDCK, 72 h
In short: as §1, with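 “viability. EC50 is the concentration giving 50% inhibition of virus-induced CPE.” for “viability.”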

| Structure (SMILES) | EC50 [1] | EC50 [2] | MCC at 120 h [3] | CC50 [4] | EC50 [5] | EC50 [6] | EC50 [7] | EC50 [8] | EC50 [9] | MCC at 72 h [10] | EC50 [11] | EC50 [12] | selectivity ratio [15] | selectivity ratio [17] | selectivity ratio [19] | selectivity ratio [20] | selectivity ratio [21] | other results |
| --- | --- | --- | --- | --- | --- | --- | --- | --- | --- | --- | --- | --- | --- | --- | --- | --- | --- | --- |
| CCCCCCS(=O)(=O)N[C@H]1C(=O)N[C@@H]2Cc3ccc(c(Cl)c3)Oc3cc4cc(c3O)Oc3ccc(cc3Cl)[C@@H](O[C@@H]3O[C@H](CO)[C@@H](O)[C@H](O)[C@H]3NC(C)=O)[C@H]3NC(=O)[C@H](NC(O)[C@@H]4NC(=O)[C@@H](NC2=O)c2cc(O)cc(c2)Oc2cc1ccc2O)c1ccc(O)c(c1)-c1c(O)cc(O)cc1[C@H](C(=O)O)NC3=O (some centres undefined) | 8.9 µM | 1.5 µM | 20 µM | 54 µM | 9.6 µM | 8.9 µM | 8.3 µM | 9.1 µM | 10.3 µM | 100 µM | 8.9 µM | 8.6 µM | – | – | – | – | – | selectivity ratio [13]: 11 |
| COC(=O)[C@@H]1NC(=O)[C@@H]2NC(=O)[C@H](NC(=O)[C@@H]3NC(=O)[C@H]4NC(=O)[C@H](NC(=O)[C@H](Nc5c(NCc6ccc(-c7ccccc7)cc6)c(=O)c5=O)c5ccc(O)c(c5)Oc5cc4cc(O)c5C)[C@H](O)c4ccc(cc4)Oc4cc3cc(c4O)Oc3ccc(cc3)[C@H]2O)c2ccc(O)c(c2)-c2c(O)cc(O)cc21 | – | – | – | – | – | – | – | – | – | – | – | – | – | – | – | – | – | inhibition [14]: Dose-dependent effect |
| CCCCSC1=C(SCCCC)C(=O)N(CCOCCOCCOCCOCc2cn(C3C(=O)N[C@@H]4Cc5ccc(c(Cl)c5)Oc5cc6cc(c5O)Oc5ccc(cc5Cl)[C@@H](O[C@@H]5O[C@H](CO)[C@@H](O)[C@H](O)[C@H]5NC(C)=O)[C@H]5NC(=O)[C@H](NC(O)[C@@H]6NC(=O)[C@@H](NC4=O)c4cc(O)cc(c4)Oc4cc3ccc4O)c3ccc(O)c(c3)-c3c(O)cc(O)cc3[C@H](C(=O)O)NC5=O)nn2)C1=O (some centres undefined) | 5.5 µM | 8.9 µM | ≥ 100 µM | > 100 µM | 5.8 µM | 6 µM | 5.3 µM | 8.6 µM | 4.9 µM | 100 µM | 9.5 µM | 4.8 µM | 16 | 16 | 16 | 16 | 16 | EC90 [16]: 8.6 µM; EC99 [16]: 29 µM; MCC at 72 h [18]: > 50 µM |
| CC(=O)N[C@H]1[C@H](O[C@@H]2c3ccc(c(Cl)c3)Oc3cc4cc(c3O)Oc3ccc(cc3Cl)C[C@H]3NC(=O)[C@H](N5C(=O)C(SC[C@H]6O[C@@H]7OC(C)(C)O[C@@H]7[C@H]7OC(C)(C)O[C@H]76)=C(SC[C@H]6O[C@@H]7OC(C)(C)O[C@@H]7[C@H]7OC(C)(C)O[C@H]76)C5=O)c5ccc(O)c(c5)Oc5cc(O)cc(c5)[C@H](NC3=O)C(=O)N[C@H]4C(O)N[C@H]3C(=O)N[C@H]2C(=O)N[C@@H](C(=O)O)c2cc(O)cc(O)c2-c2cc3ccc2O)O[C@H](CO)[C@@H](O)[C@@H]1O (some centres undefined) | > 100 µM | – | – | 26 µM | 9.1 µM | 1.7 µM | 2.3 µM | 2.2 µM | 4.2 µM | 20 µM | 2.1 µM | > 100 µM | 5 | 5 | 5 | 5 | 5 | – |
| CCCCCCCCOCc1cn([C@H]2C(=O)N[C@@H]3Cc4ccc(c(Cl)c4)Oc4cc5cc(c4O)Oc4ccc(cc4Cl)[C@@H](O[C@@H]4O[C@H](CO)[C@@H](O)[C@H](O)[C@H]4NC(C)=O)[C@H]4NC(=O)[C@H](NC(O)[C@@H]5NC(=O)[C@@H](NC3=O)c3cc(O)cc(c3)Oc3cc2ccc3O)c2ccc(O)c(c2)-c2c(O)cc(O)cc2[C@H](C(=O)O)NC4=O)nn1 (some centres undefined) | – | – | – | – | 2.2 µM | 1.5 µM | 2.1 µM | 1.9 µM | – | ≥ 4 µM | 1.8 µM | > 100 µM | – | – | – | – | – | CC50 at 72 h [22]: 13 µM; EC50 [23]: 1.9 µM; EC50 [24]: 1.8 µM |
